Assay results from ChEMBL document CHEMBL4261535, “Tetrahydroquinolinone derivatives as potent P-glycoprotein inhibitors: design, synthesis, biological evaluation and molecular docking analysis” (Medchemcomm, 2017).
Calls of active or inactive are those of the source. The calls are words filed in the database; no cut-off is given here.

What was measured:
[1] = n-octanol-water partition co-efficient, log P of the compound; type: physicochemical
Homo sapiens [2] = organism: Homo sapiens; experiment: Inhibition of p-gp in human MES-SA/DX5 cells assessed as increase in rhodamine 123 accumulation preincubated for 20 mins followed by rhodamine 123 addition and measured after 20 mins by flow cytometric method; type: cell-based
Outline: (§1)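 Cells in serum-free RPMI at 5 × 10^5 cells per ml (MES-SA/DX5 taken off doxorubicin one day before). Compound 20 min at 37 °C, then 5 μM rhodamine 123 for 20 min at 37 °C. Washed twice in ice-cold PBS, kept on ice. Flow cytometry at 488 nm excitation, 530 nm emission, 20 000 cells. Gmean fluorescence expressed as a ratio to untreated cells. Verapamil was the positive control.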

MES-SA = experiment: Increase in rhodamine 123 accumulation in human MES-SA cells at 5 to 100 uM preincubated for 20 mins followed by rhodamine 123 addition and measured after 20 mins by flow cytometric method; type: functional, cell-based; outline: as §1
Homo sapiens [3] = organism: Homo sapiens; experiment: Inhibition of p-gp in human MES-SA/DX5 cells assessed as potentiation of doxorubicin-induced cytotoxicity at 5 uM preincubated for 1.5 hrs followed by doxorubicin addition and measured after 48 hrs by MTT assay; type: cell-based
Homo sapiens [4] = organism: Homo sapiens; experiment: Inhibition of p-gp in human MES-SA/DX5 cells assessed as increase in rhodamine 123 accumulation preincubated for 20 mins followed by rhodamine 123 addition and measured after 20 mins by fluorescence microscopic method; type: cell-based
Outline: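 MES-SA/DX5 seeded at 2 × 10^5 cells per ml and grown two days at 37 °C. Compound at 25 μM for 20 min, then rhodamine 123 at 5 μM final for 20 min. Cells washed three times with ice-cold PBS and resuspended in cold PBS. Imaged by fluorescence microscopy with a blue filter (510–560 nm). Untreated cells served as control.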

Homo sapiens [5] = organism: Homo sapiens; experiment: Inhibition of p-gp in human MES-SA/DX5 cells assessed as potentiation of doxorubicin-induced cytotoxicity at 25 uM preincubated for 1.5 hrs followed by doxorubicin addition and measured after 48 hrs by MTT assay; type: cell-based

Compound	logP [1]	inhibition (Homo sapiens [2])	Activity (MES-SA)	inhibition (Homo sapiens [3])	inhibition (Homo sapiens [4])	inhibition (Homo sapiens [5])
COc1cc(C2C(C(=O)OCc3ccccn3)=C(C)NC3=C2C(=O)CCC3)cc(OC)c1OC (stereo not given)	2.17	Dose-dependent effect	inactive			
CC1=C(C(=O)OCc2cccnc2)C(c2ccc(Br)cc2)C2=C(CCCC2=O)N1 (stereo not given)	2.05	Dose-dependent effect	inactive	Active		
CC1=C(C(=O)OCc2ccccn2)C(c2ccc(C#N)cc2)C2=C(CCCC2=O)N1 (stereo not given)	1.73	Dose-dependent effect	inactive	Active	Dose-dependent effect	
CC1=C(C(=O)OCc2cccnc2)C(c2cccs2)C2=C(CCCC2=O)N1 (stereo not given)	1.4	Dose-dependent effect	inactive			Active
CC1=C(C(=O)OCc2cccnc2)C(c2cccc(O)c2)C2=C(CCCC2=O)N1 (stereo not given)	1.21	Dose-dependent effect	inactive			
CC1=C(C(=O)OCc2ccccn2)C(c2cccs2)C2=C(CCCC2=O)N1 (stereo not given)	1.77	Dose-dependent effect	inactive			
CC1=C(C(=O)OCc2cccnc2)C(c2ccc(Cl)cc2)C2=C(CCCC2=O)N1 (stereo not given)	1.87	Dose-dependent effect	inactive	Active		
CC1=C(C(=O)OCc2ccccn2)C(c2ccco2)C2=C(CCCC2=O)N1 (stereo not given)	1.4	Dose-dependent effect	inactive			
CC1=C(C(=O)OCc2cccnc2)C(c2ccccc2[N+](=O)[O-])C2=C(CCCC2=O)N1 (stereo not given)	1.51		inactive		Dose-dependent effect	Active
CC1=C(C(=O)OCc2ccccn2)C(c2ccc([N+](=O)[O-])cc2)C2=C(CCCC2=O)N1 (stereo not given)	1.88	Dose-dependent effect	inactive	Active	Dose-dependent effect	
CC1=C(C(=O)OCc2ccccn2)C(c2ccc(Br)cc2)C2=C(CCCC2=O)N1 (stereo not given)	2.42	Dose-dependent effect	inactive	Active	Dose-dependent effect	
COc1ccc(C2C(C(=O)OCc3ccccn3)=C(C)NC3=C2C(=O)CCC3)cc1 (stereo not given)	1.9	Dose-dependent effect	inactive	Active		
CCCC1C(C(=O)OCc2ccccn2)=C(C)NC2=C1C(=O)CCC2 (stereo not given)	2.6	Dose-dependent effect	inactive			
CC1=C(C(=O)OCc2ccccn2)C(c2cccc(O)c2)C2=C(CCCC2=O)N1 (stereo not given)	1.58	Dose-dependent effect	inactive			
CC1=C(C(=O)OCc2ccccn2)C(c2ccc(Cl)cc2)C2=C(CCCC2=O)N1 (stereo not given)	2.24	Dose-dependent effect	inactive	Active		
CC1=C(C(=O)OCc2ccccn2)C(c2ccccc2[N+](=O)[O-])C2=C(CCCC2=O)N1 (stereo not given)	1.88		inactive	Active	Dose-dependent effect	
CC1=C(C(=O)OCc2cccnc2)C(c2ccc(C#N)cc2)C2=C(CCCC2=O)N1 (stereo not given)	1.36	Dose-dependent effect	inactive			
CC1=C(C(=O)OCc2cccnc2)C(c2ccccc2)C2=C(CCCC2=O)N1 (stereo not given)	2.35	Dose-dependent effect	inactive			
CC1=C(C(=O)OCc2ccccn2)C(c2cccc([N+](=O)[O-])c2)C2=C(CCCC2=O)N1 (stereo not given)	1.88	Dose-dependent effect	inactive			
CC1=C(C(=O)OCc2cccnc2)C(c2ccc([N+](=O)[O-])cc2)C2=C(CCCC2=O)N1 (stereo not given)	1.51	Dose-dependent effect	inactive		Dose-dependent effect	Active
COc1ccc(C2C(C(=O)OCc3cccnc3)=C(C)NC3=C2C(=O)CCC3)cc1 (stereo not given)	1.53	Dose-dependent effect	inactive			
CC1=C(C(=O)OCc2ccccn2)C(c2ccc(O)cc2)C2=C(CCCC2=O)N1 (stereo not given)	1.58	Dose-dependent effect	inactive			
CC1=C(C(=O)OCc2ccccn2)C(c2ccccc2)C2=C(CCCC2=O)N1 (stereo not given)	2.72	Dose-dependent effect	inactive			
CCCC1C(C(=O)OCc2cccnc2)=C(C)NC2=C1C(=O)CCC2 (stereo not given)	2.23	Dose-dependent effect	inactive			
CC1=C(C(=O)OCc2cccnc2)C(c2ccco2)C2=C(CCCC2=O)N1 (stereo not given)	1.03	Dose-dependent effect	inactive			
